In ChEMBL document CHEMBL2346608, “New annelated thieno[2,3-e][1,2,3]triazolo[1,5-a]pyrimidines, with potent anticancer activity, designed through VLAK protocol” (2013):

Experiments:
Format in all cases: functional
[1] = Antiproliferative activity against human EKVX cells after 48 hrs by sulforhodamine B assay
Method in brief: (§1)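 Cells grown in RPMI 1640 with 5% FBS and 2 mM L-glutamine, plated at 5000–40,000 cells/well and preincubated 24 h at 37 °C, 5% CO2. Five drug concentrations (10-fold or ½-log dilutions from DMSO stocks) applied for 48 h. TCA-fixed (final 10% adherent, 16% suspension), SRB-stained, A515 read. Growth versus time-zero and control wells gave GI50, TGI, LC50.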

[2] = test system: HT-29; assay: Antiproliferative activity against human HT-29 cells after 48 hrs by sulforhodamine B assay; details: HT-29, 48 h; method in brief: as §1
[3] = test system: MDA-MB-468; assay: Antiproliferative activity against human MDA-MB-468 cells after 48 hrs by sulforhodamine B assay; details: MDA-MB-468, 48 h; method in brief: as §1
[4] = test system: CAKI-1; assay: Antiproliferative activity against human CAKI-1 cells after 48 hrs by sulforhodamine B assay; details: CAKI-1, 48 h; method in brief: as §1
[5] = test system: NCI-H226; assay: Antiproliferative activity against human NCI-H226 cells after 48 hrs by sulforhodamine B assay; details: NCI-H226, 48 h; method in brief: as §1
[6] = test system: NCI-H460; assay: Antiproliferative activity against human NCI-H460 cells after 48 hrs by sulforhodamine B assay; details: NCI-H460, 48 h; method in brief: as §1
[7] = test system: SK-MEL-5; assay: Antiproliferative activity against human SK-MEL-5 cells after 48 hrs by sulforhodamine B assay; details: SK-MEL-5, 48 h; method in brief: as §1
[8] = test system: HCT-116; assay: Antiproliferative activity against human HCT116 cells after 48 hrs by sulforhodamine B assay; details: HCT-116, 48 h; method in brief: as §1
[9] = test system: HL-60; assay: Antiproliferative activity against human HL60 (TB) cells after 48 hrs by sulforhodamine B assay; details: HL-60, 48 h
Method in brief: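 NCI 60-cell panel protocol: cells in RPMI 1640 with 5% FBS and 2 mM L-glutamine, plated 24 h at 37 °C/5% CO2 before dosing. Compounds dissolved in DMSO and tested at five concentrations (10-fold or ½ log serial dilutions) for 48 h. Suspension cells fixed with 80% TCA (final 16%), SRB stained, absorbance at 515 nm. GI50 derived from time-zero-corrected growth.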

[10] = Antiproliferative activity against human Hs 578T cells after 48 hrs by sulforhodamine B assay; method in brief: as §1
[11] = test system: RPMI-8226; assay: Antiproliferative activity against human RPMI8226 cells after 48 hrs by sulforhodamine B assay; details: RPMI-8226, 48 h; method in brief: as §1
[12] = test system: RXF 393; assay: Antiproliferative activity against human RXF393 cells after 48 hrs by sulforhodamine B assay; details: RXF 393, 48 h; method in brief: as §1
[13] = test system: SNB-19; assay: Antiproliferative activity against human SNB19 cells after 48 hrs by sulforhodamine B assay; details: SNB-19, 48 h; method in brief: as §1
[14] = test system: SK-OV-3; assay: Antiproliferative activity against human SKOV3 cells after 48 hrs by sulforhodamine B assay; details: SK-OV-3, 48 h; method in brief: as §1
[15] = test system: OVCAR-4; assay: Antiproliferative activity against human OVCAR4 cells after 48 hrs by sulforhodamine B assay; details: OVCAR-4, 48 h; method in brief: as §1
[16] = test system: NCI-H23; assay: Antiproliferative activity against human NCI-H23 cells after 48 hrs by sulforhodamine B assay; details: NCI-H23, 48 h; method in brief: as §1
[17] = test system: UACC-62; assay: Antiproliferative activity against human UACC62 cells after 48 hrs by sulforhodamine B assay; details: UACC-62, 48 h
Method in brief: (§2)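 Cells in RPMI 1640 with 5% FBS and 2 mM L-glutamine were seeded at 5000–40,000/well according to doubling time and preincubated 24 h at 37 °C in 5% CO2. Time-zero plates were TCA-fixed when drug was added. Five 10-fold or ½-log dilutions from DMSO stocks were added for 48 h. After SRB staining, A515 was read and GI50 derived from [(Ti−Tz)/(C−Tz)]×100 = 50.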

[18] = test system: 786-0; assay: Antiproliferative activity against human 786-0 cells after 48 hrs by sulforhodamine B assay; details: 786-0, 48 h; method in brief: as §1
[19] = test system: TK-10; assay: Antiproliferative activity against human TK10 cells after 48 hrs by sulforhodamine B assay; details: TK-10, 48 h; method in brief: as §2
[20] = test system: SF-268; assay: Antiproliferative activity against human SF268 cells after 48 hrs by sulforhodamine B assay; details: SF-268, 48 h; method in brief: as §1
[21] = test system: MDA-MB-231; assay: Antiproliferative activity against human MDA-MB-231 cells after 48 hrs by sulforhodamine B assay; details: MDA-MB-231, 48 h; method in brief: as §1
[22] = test system: CCRF-CEM; assay: Antiproliferative activity against human CCRF-CEM cells after 48 hrs by sulforhodamine B assay; method in brief: as §1
[23] = test system: K562; assay: Antiproliferative activity against human K562 cells after 48 hrs by sulforhodamine B assay; details: K562, 48 h; method in brief: as §1
[24] = test system: ACHN; assay: Antiproliferative activity against human ACHN cells after 48 hrs by sulforhodamine B assay; method in brief: as §1
[25] = test system: OVCAR-8; assay: Antiproliferative activity against human OVCAR8 cells after 48 hrs by sulforhodamine B assay; details: OVCAR-8, 48 h; method in brief: as §1
[26] = test system: MDA-MB-435; assay: Antiproliferative activity against human MDA-MB-435 cells after 48 hrs by sulforhodamine B assay; details: MDA-MB-435, 48 h; method in brief: as §1
[27] = test system: M14; assay: Antiproliferative activity against human M14 cells after 48 hrs by sulforhodamine B assay; details: M14, 48 h; method in brief: as §1
[28] = read-out: pLC50 (the source's name) (converted)

## CN1CCN(CCCn2c(=O)c3sc4ncccc4c3n3nnc(-c4ccccc4)c23)CC1
[1]
  GI50: 6.46 µM
  LC50: 27.5 µM
[1]; read-out: pTGI (converted)
  TGI: 13.2 µM
[2]
  GI50: 2.88 µM
  LC50: 23.4 µM
[2]; read-out: pTGI (converted)
  TGI: 9.55 µM
[3]
  GI50: 6.92 µM
  LC50: 28.2 µM
[3]; read-out: pTGI (converted)
  TGI: 13.8 µM
[4]
  GI50: 6.17 µM
[4]; [28]
  CC50: 27.5 µM
[4]; read-out: pTGI (converted)
  TGI: 12.9 µM
[5]
  GI50: 7.41 µM
  LC50: 31.6 µM
[5]; read-out: pTGI (converted)
  TGI: 15.1 µM
[6]
  GI50: 6.92 µM
  LC50: 26.9 µM
[6]; read-out: pTGI (converted)
  TGI: 13.8 µM
[7]
  GI50: 7.24 µM
  LC50: 26.3 µM
[7]; read-out: pTGI (converted)
  TGI: 13.8 µM
[8]
  GI50: 5.25 µM
  LC50: 26.3 µM
[8]; read-out: pTGI (converted)
  TGI: 11.7 µM
[9]
  GI50: 0.794 µM
[9]; [28]
  CC50: 3.8 µM
[9]; read-out: pTGI (converted)
  TGI: 1.74 µM
[10]
  GI50: 6.46 µM
  LC50: 39.8 µM
[10]; read-out: pTGI (converted)
  TGI: 16.2 µM
[11]
  GI50: 6.17 µM
[11]; [28]
  CC50: 40.7 µM
[11]; read-out: pTGI (converted)
  TGI: 15.8 µM
[12]
  GI50: 6.31 µM
  LC50: 28.2 µM
[12]; read-out: pTGI (converted)
  TGI: 13.5 µM
[13]
  GI50: 8.32 µM
  LC50: 29.5 µM
[13]; read-out: pTGI (converted)
  TGI: 15.8 µM
[14]
  GI50: 8.91 µM
  LC50: 28.2 µM
[14]; read-out: pTGI (converted)
  TGI: 15.8 µM
[15]
  GI50: 7.24 µM
  LC50 (concentration killing 50% of cells): 26.9 µM
[15]; read-out: pTGI (converted)
  TGI: 14.1 µM
[16]
  GI50: 8.13 µM
  LC50: 28.8 µM
[16]; read-out: pTGI (converted)
  TGI: 15.5 µM
[17]
  GI50: 8.91 µM
  LC50 (concentration killing 50% of cells): 29.5 µM
[17]; read-out: pTGI (converted)
  TGI: 16.2 µM
[18]
  GI50: 7.41 µM
[18]; [28]
  CC50: 28.8 µM
[18]; read-out: pTGI (converted)
  TGI: 14.5 µM
[19]
  GI50: 6.92 µM
  LC50: 26.9 µM
[19]; read-out: pTGI (converted)
  TGI: 13.5 µM
[20]
  GI50: 6.46 µM
  LC50: 26.9 µM
[20]; read-out: pTGI (converted)
  TGI: 13.2 µM
[21]
  GI50: 6.92 µM
  LC50: 26.9 µM
[21]; read-out: pTGI (converted)
  TGI: 13.5 µM
[22]
  GI50: 1.55 µM
  LC50: 24.5 µM
[22]; read-out: pTGI (converted)
  TGI: 5.25 µM
[23]
  GI50: 0.871 µM
  LC50 (concentration killing 50% of cells): 4.79 µM
[23]; read-out: pTGI (converted)
  TGI: 2.04 µM
[24]
  GI50: 8.13 µM
  LC50 (50% lethal concentration): 27.5 µM
[24]; read-out: pTGI (converted)
  TGI: 15.1 µM
[25]
  GI50: 7.76 µM
  LC50: 30.2 µM
[25]; read-out: pTGI (converted)
  TGI: 15.5 µM
[26]
  GI50: 1.17 µM
  LC50: 13.2 µM
[26]; read-out: pTGI (converted)
  TGI: 3.02 µM
[27]
  GI50: 2.14 µM
  LC50: 20.9 µM
[27]; read-out: pTGI (converted)
  TGI: 7.41 µM
